Where no end group is shown, it is not given here. [ ]: non-standard residue; d: D form. pT = C[C@@H](OP(=O)(O)O)[C@H](N)C(=O)O
Experiments:
[1] = target: Rad4-BRCT3,4 (BRCT3,4 segment of S. pombe Rad4^TopBP1) (S. pombe) (UniProt P32372); experiment: fluorescence polarisation
[2] = target: T1, Rad4-BRCT1,2 (Schizosaccharomyces pombe, UniProt P32372); experiment: Co-crystallisation with Rad4-BRCT1,2; format: binding, S. pombe; settings: co-crystal X-ray structure
T1 sequence (P32372 1-186 limits assumed): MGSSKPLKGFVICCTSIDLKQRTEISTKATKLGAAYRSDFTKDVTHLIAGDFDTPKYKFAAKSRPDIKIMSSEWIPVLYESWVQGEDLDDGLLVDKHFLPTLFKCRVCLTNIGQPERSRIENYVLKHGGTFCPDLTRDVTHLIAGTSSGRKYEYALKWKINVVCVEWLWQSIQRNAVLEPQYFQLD
How it was run: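 S. pombe Rad4 BRCT1,2 construct expressed in E. coli and purified by affinity tags and conventional column chromatography. Crystals of protein and complexes grown by hanging-drop vapour diffusion. Diffraction data collected from single crystals on a home source or synchrotron. Structures phased by molecular replacement and refined.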

[3] = target: Rad4-BRCT1,2 (BRCT1,2 segment of S. pombe Rad4^TopBP1) (S. pombe) (UniProt P32372); experiment: fluorescence polarisation
[4] = target: Rad4-BRCT1,2 K56E (S. pombe) (UniProt P32372); experiment: fluorescence polarisation
[5] = target: Rad4-BRCT1,2 K151E (S. pombe) (UniProt P32372); experiment: fluorescence polarisation
[6] = target: T2, Rad4-BRCT1,2 K151E (S. pombe, UniProt P32372 1-186, K151E); experiment: fluorescence polarisation
T2 sequence: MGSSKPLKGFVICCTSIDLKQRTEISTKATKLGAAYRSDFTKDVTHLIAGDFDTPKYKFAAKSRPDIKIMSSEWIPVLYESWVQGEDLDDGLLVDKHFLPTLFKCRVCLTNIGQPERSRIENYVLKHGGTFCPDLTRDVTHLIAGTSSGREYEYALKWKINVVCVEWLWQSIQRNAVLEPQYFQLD

[7] = target: T3, Rad4-BRCT1,2 K56E (S. pombe, UniProt P32372 1-186, K56E); experiment: fluorescence polarisation
T3 sequence: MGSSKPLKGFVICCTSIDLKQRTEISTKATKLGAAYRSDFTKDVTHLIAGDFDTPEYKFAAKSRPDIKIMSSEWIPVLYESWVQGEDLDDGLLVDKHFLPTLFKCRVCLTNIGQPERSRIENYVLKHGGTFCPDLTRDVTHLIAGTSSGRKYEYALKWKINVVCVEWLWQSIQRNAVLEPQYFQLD

Sequence of Rad4-BRCT3,4 (BRCT3,4 segment of S. pombe Rad4^TopBP1) (S. pombe) (P32372 291-494): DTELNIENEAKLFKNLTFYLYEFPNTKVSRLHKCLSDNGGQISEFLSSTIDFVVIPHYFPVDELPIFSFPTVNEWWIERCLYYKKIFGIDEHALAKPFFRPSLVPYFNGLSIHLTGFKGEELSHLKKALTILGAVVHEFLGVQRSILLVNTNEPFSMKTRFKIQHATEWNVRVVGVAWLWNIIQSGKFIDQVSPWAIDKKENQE

Q: Which Kd [1] does the source give for “Rad9 C-terminal tail peptide phosphorylated on Thr412” here?
A: 1900 nM

Q: With 184 – Val Pro Glu pThr Val – 188 as the molecule, how does the “site occupancy in co-crystal structure with Rad4-BRCT1,2 (in words)” value [2] read?
A: peptide molecules bound to both BRCT domains

Q: Which Kd [1] does the source give for “Rad9 C-terminal tail peptide phosphorylated on Ser423” here?
A: 8600 nM

Q: With “Rad9 C-terminal tail peptide phosphorylated on Thr412 and Ser423” as the molecule, how does the Kd [1] read?
A: 6400 nM

Q: For “Crb2 peptide phosphorylated on both Thr215 and Thr235 (fluorescence polarisation)”, which Kd [3] is on record?
A: 1970 nM

Q: For “232 – Val Glu Ser pThr Pro – 236 [Crb2 phosphopeptide (residues 229-241)]”, which “site occupancy in co-crystal structure with Rad4-BRCT1,2 (in words)” value [2] is on record?
A: only the BRCT2 site was occupied

Q: For “Crb2-pThr187 phosphopeptide, fluorescently labelled”, which Kd [4] is on record?
A: 2200 nM

Q: And the Kd [3]?
A: 500 nM

Q: And the Kd [5]?
A: 400 nM

Q: RVES[pT]PPAFLP (also: fluorescein label, site not given here) [Crb2-pThr235 phosphopeptide, fluorescently labelled] was tested. Which Kd [6] did it give?
A: 59000 nM

Q: And the Kd [7]?
A: 11700 nM
